Experimental data as given in ChEMBL document CHEMBL3860039, “Structure-Activity Relationship and Signaling of New Chimeric CXCR4 Agonists” (J Med Chem, 2016).

Tests used:
[1] = molecular target: T1, C-X-C chemokine receptor type 4 (Homo sapiens, UniProt P61073); assay: Displacement of [125I]-CXCL12 from HA-tagged human recombinant CXCR4 expressed in HEK293 cells incubated for 1 hr by gamma-radiation counting analysis; type: cell-based
[2] = molecular target: T1, C-X-C chemokine receptor type 4; assay: Agonist activity at HA-tagged human CXCR4 receptor expressed in HEK293 cells co-transfected with Galphai1-91-RlucII, Gbeta1, and GFP10-G-gamma1 incubated for 7 mins by Galpha1 protein activation-based BRET assay; type: cell-based
Method in brief: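 HEK293 cells (3 × 10^6 per 100 mm dish) co-transfected via polyethylenimine with HA-hCXCR4 plus Gαi1-91-RlucII, Gβ1, GFP10-Gγ1; replated at 24 h, 100 000 cells/well. At 48 h, washed in HBSS/0.1% BSA, exposed to ligand 10−12 to 10−5 M for 7 min, then coelenterazine-400A 5 μM final; BRET2 515/400 nm ratio. EC50 (Gαi dissociation) and Emax from three experiments in triplicate.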

T1 sequence (P61073 whole entry): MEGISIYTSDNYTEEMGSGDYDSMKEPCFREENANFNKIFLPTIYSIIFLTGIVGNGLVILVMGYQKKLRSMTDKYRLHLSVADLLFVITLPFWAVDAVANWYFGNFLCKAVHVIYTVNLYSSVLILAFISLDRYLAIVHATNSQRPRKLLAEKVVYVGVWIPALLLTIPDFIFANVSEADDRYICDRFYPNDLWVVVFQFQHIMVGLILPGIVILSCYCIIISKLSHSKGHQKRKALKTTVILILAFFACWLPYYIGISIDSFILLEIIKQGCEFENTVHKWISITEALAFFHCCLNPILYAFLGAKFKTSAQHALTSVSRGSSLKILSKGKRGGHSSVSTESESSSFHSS

| SMILES | IC50 [1] [nM] | further results |
| --- | --- | --- |
| CCCC[C@H](N)C(=O)N1CCC[C@H]1C(=O)N[C@H](C(=O)N[C@@H](CO)C(=O)N[C@@H](CC(C)C)C(=O)N[C@@H](CO)C(=O)N[C@@H](Cc1ccc(O)cc1)C(=O)N[C@@H](CCCNC(=N)N)C(=O)N[C@@H](CO)C(=O)N[C@@H](C)C(=O)NCCCC[C@H](NC(=O)[C@@H]1CSSC[C@H](NC(=O)[C@H](Cc2ccc3ccccc3c2)NC(=O)[C@H](CCCNC(=N)N)NC(=O)[C@@H](N)CCCNC(=N)N)C(=O)N[C@@H](Cc2ccc(O)cc2)C(=O)N[C@@H](CCCNC(=N)N)C(=O)N[C@@H](CCCCN)C(=O)N[C@H](CCCCN)C(=O)N2CCC[C@H]2C(=O)N[C@@H](Cc2ccc(O)cc2)C(=O)NC(CCCNC(=N)N)C(=O)N[C@@H](CCCNC(=N)N)C(=O)N1)C(=O)O)C(C)C (stereo not given in full) | 267 |  |
| CC(C)C[C@H](NC(=O)[C@H](CO)NC(=O)[C@@H](NC(=O)[C@H](C)NC(=O)[C@@H](N)CCCCN)C(C)C)C(=O)N[C@@H](CO)C(=O)N[C@@H](Cc1ccc(O)cc1)C(=O)N[C@@H](CCCNC(=N)N)C(=O)N[C@@H](CO)C(=O)N[C@@H](C)C(=O)NCCCC[C@H](NC(=O)[C@@H]1CSSC[C@H](NC(=O)[C@H](Cc2ccc3ccccc3c2)NC(=O)[C@H](CCCNC(=N)N)NC(=O)[C@@H](N)CCCNC(=N)N)C(=O)N[C@@H](Cc2ccc(O)cc2)C(=O)N[C@@H](CCCNC(=N)N)C(=O)N[C@@H](CCCCN)C(=O)N[C@H](CCCCN)C(=O)N2CCC[C@H]2C(=O)N[C@@H](Cc2ccc(O)cc2)C(=O)N[C@@H](CCCNC(=N)N)C(=O)N[C@@H](CCCNC(=N)N)C(=O)N1)C(=O)O | 353 |  |
| CC(C)C[C@H](NC(=O)[C@H](CO)NC(=O)[C@H](Cc1ccccc1)N(C)C(=O)[C@@H]1CCCN1C(=O)[C@@H](N)CCCCN)C(=O)N[C@@H](CO)C(=O)N[C@@H](Cc1ccc(O)cc1)C(=O)N[C@@H](CCCNC(=N)N)C(=O)N[C@@H](CO)C(=O)N[C@@H](C)C(=O)NCCCC[C@H](NC(=O)[C@@H]1CSSC[C@H](NC(=O)[C@H](Cc2ccc3ccccc3c2)NC(=O)[C@H](CCCNC(=N)N)NC(=O)[C@@H](N)CCCNC(=N)N)C(=O)N[C@@H](Cc2ccc(O)cc2)C(=O)N[C@@H](CCCNC(=N)N)C(=O)N[C@@H](CCCCN)C(=O)N[C@H](CCCCN)C(=O)N2CCC[C@H]2C(=O)N[C@@H](Cc2ccc(O)cc2)C(=O)N[C@@H](CCCNC(=N)N)C(=O)N[C@@H](CCCNC(=N)N)C(=O)N1)C(=O)O | 678 |  |
| CC(C)C[C@H](NC(=O)[C@H](CO)NC(=O)[C@@H](NC(=O)[C@@H]1CCCN1C(=O)[C@@H](N)CCCCN)C(C)C)C(=O)N[C@@H](CO)C(=O)N[C@@H](Cc1ccc(O)cc1)C(=O)NCCOCCOCCOCCC(=O)NCCCC[C@H](NC(=O)[C@@H]1CSSC[C@H](NC(=O)[C@H](Cc2ccc3ccccc3c2)NC(=O)[C@H](CCCNC(=N)N)NC(=O)[C@@H](N)CCCNC(=N)N)C(=O)N[C@@H](Cc2ccc(O)cc2)C(=O)N[C@@H](CCCNC(=N)N)C(=O)N[C@@H](CCCCN)C(=O)N[C@H](CCCCN)C(=O)N2CCC[C@H]2C(=O)N[C@@H](Cc2ccc(O)cc2)C(=O)N[C@@H](CCCNC(=N)N)C(=O)N[C@@H](CCCNC(=N)N)C(=O)N1)C(=O)O | 437 | EC50 [2]: 61 nM; Emax [2]: 24% |
| CC(C)C[C@H](NC(=O)[C@H](CO)NC(=O)[C@@H](NC(=O)[C@H]1CCCN1C(=O)[C@@H](N)CCCCN)C(C)C)C(=O)N[C@@H](CO)C(=O)N[C@@H](Cc1ccc(O)cc1)C(=O)N[C@@H](CCCNC(=N)N)C(=O)N[C@@H](CO)C(=O)N[C@@H](C)C(=O)NCCCC[C@H](NC(=O)[C@@H]1CSSC[C@H](NC(=O)[C@H](Cc2ccc3ccccc3c2)NC(=O)[C@H](CCCNC(=N)N)NC(=O)[C@@H](N)CCCNC(=N)N)C(=O)N[C@@H](Cc2ccc(O)cc2)C(=O)N[C@@H](CCCNC(=N)N)C(=O)N[C@@H](CCCCN)C(=O)N[C@H](CCCCN)C(=O)N2CCC[C@H]2C(=O)N[C@@H](Cc2ccc(O)cc2)C(=O)N[C@@H](CCCNC(=N)N)C(=O)N[C@@H](CCCNC(=N)N)C(=O)N1)C(=O)O |  | IC50 ([1]; hek293): 151 nM |
| CC(C)C[C@H](NC(=O)[C@H](CO)NC(=O)[C@@H](NC(=O)[C@@H]1CCCN1C(=O)[C@@H](N)CCCCN)C(C)C)C(=O)N[C@@H](CO)C(=O)N[C@@H](C)C(=O)N[C@@H](CCCNC(=N)N)C(=O)N[C@@H](CO)C(=O)N[C@@H](C)C(=O)NCCCC[C@H](NC(=O)[C@@H]1CSSC[C@H](NC(=O)[C@H](Cc2ccc3ccccc3c2)NC(=O)[C@H](CCCNC(=N)N)NC(=O)[C@@H](N)CCCNC(=N)N)C(=O)N[C@@H](Cc2ccc(O)cc2)C(=O)N[C@@H](CCCNC(=N)N)C(=O)N[C@@H](CCCCN)C(=O)N[C@H](CCCCN)C(=O)N2CCC[C@H]2C(=O)N[C@@H](Cc2ccc(O)cc2)C(=O)N[C@@H](CCCNC(=N)N)C(=O)N[C@@H](CCCNC(=N)N)C(=O)N1)C(=O)O | 230 |  |
| CC(C)C[C@H](NC(=O)[C@H](CO)NC(=O)[C@@H](NC(=O)[C@@H]1Cc2ccccc2CN1C(=O)[C@@H](N)CCCCN)C(C)C)C(=O)N[C@@H](CO)C(=O)N[C@@H](Cc1ccc(O)cc1)C(=O)N[C@@H](CCCNC(=N)N)C(=O)N[C@@H](CO)C(=O)N[C@@H](C)C(=O)NCCCC[C@H](NC(=O)[C@@H]1CSSC[C@H](NC(=O)[C@H](Cc2ccc3ccccc3c2)NC(=O)[C@H](CCCNC(=N)N)NC(=O)[C@@H](N)CCCNC(=N)N)C(=O)N[C@@H](Cc2ccc(O)cc2)C(=O)N[C@@H](CCCNC(=N)N)C(=O)N[C@@H](CCCCN)C(=O)N[C@H](CCCCN)C(=O)N2CCC[C@H]2C(=O)N[C@@H](Cc2ccc(O)cc2)C(=O)N[C@@H](CCCNC(=N)N)C(=O)N[C@@H](CCCNC(=N)N)C(=O)N1)C(=O)O | 222 |  |
| CC(C)C[C@H](NC(=O)[C@H](CO)NC(=O)[C@@H](NC(=O)[C@@H]1CCCN1C(=O)[C@H](C)N)C(C)C)C(=O)N[C@@H](CO)C(=O)N[C@@H](Cc1ccc(O)cc1)C(=O)N[C@@H](CCCNC(=N)N)C(=O)N[C@@H](CO)C(=O)N[C@@H](C)C(=O)NCCCC[C@H](NC(=O)[C@@H]1CSSC[C@H](NC(=O)[C@H](Cc2ccc3ccccc3c2)NC(=O)[C@H](CCCNC(=N)N)NC(=O)[C@@H](N)CCCNC(=N)N)C(=O)N[C@@H](Cc2ccc(O)cc2)C(=O)N[C@@H](CCCNC(=N)N)C(=O)N[C@@H](CCCCN)C(=O)N[C@H](CCCCN)C(=O)N2CCC[C@H]2C(=O)N[C@@H](Cc2ccc(O)cc2)C(=O)N[C@@H](CCCNC(=N)N)C(=O)N[C@@H](CCCNC(=N)N)C(=O)N1)C(=O)O | 282 |  |
| CC(C)C[C@H](NC(=O)[C@H](CO)NC(=O)[C@@H](NC(=O)[C@@H]1CCCN1)C(C)C)C(=O)N[C@@H](CO)C(=O)N[C@@H](Cc1ccc(O)cc1)C(=O)N[C@@H](CCCNC(=N)N)C(=O)N[C@@H](CO)C(=O)N[C@@H](C)C(=O)NCCCC[C@H](NC(=O)[C@@H]1CSSC[C@H](NC(=O)[C@H](Cc2ccc3ccccc3c2)NC(=O)[C@H](CCCNC(=N)N)NC(=O)[C@@H](N)CCCNC(=N)N)C(=O)N[C@@H](Cc2ccc(O)cc2)C(=O)N[C@@H](CCCNC(=N)N)C(=O)N[C@@H](CCCCN)C(=O)N[C@H](CCCCN)C(=O)N2CCC[C@H]2C(=O)N[C@@H](Cc2ccc(O)cc2)C(=O)N[C@@H](CCCNC(=N)N)C(=O)N[C@@H](CCCNC(=N)N)C(=O)N1)C(=O)O | 548 |  |

More lines, main results first:

| IC50 [1] [nM] | SMILES | further results |
| --- | --- | --- |
| 137 | CC(C)C[C@H](NC(=O)[C@H](CO)NC(=O)[C@@H](NC(=O)C1(NC(=O)[C@@H](N)CCCCN)Cc2ccccc2C1)C(C)C)C(=O)N[C@@H](CO)C(=O)N[C@@H](Cc1ccc(O)cc1)C(=O)N[C@@H](CCCNC(=N)N)C(=O)N[C@@H](CO)C(=O)N[C@@H](C)C(=O)NCCCC[C@H](NC(=O)[C@@H]1CSSC[C@H](NC(=O)[C@H](Cc2ccc3ccccc3c2)NC(=O)[C@H](CCCNC(=N)N)NC(=O)[C@@H](N)CCCNC(=N)N)C(=O)N[C@@H](Cc2ccc(O)cc2)C(=O)N[C@@H](CCCNC(=N)N)C(=O)N[C@@H](CCCCN)C(=O)N[C@H](CCCCN)C(=O)N2CCC[C@H]2C(=O)N[C@@H](Cc2ccc(O)cc2)C(=O)N[C@@H](CCCNC(=N)N)C(=O)N[C@@H](CCCNC(=N)N)C(=O)N1)C(=O)O |  |
| 127 | CC(C)C[C@H](NC(=O)[C@H](CO)NC(=O)[C@H](C(C)C)N(C)C(=O)[C@@H]1CCCN1C(=O)[C@@H](N)CCCCN)C(=O)N[C@@H](CO)C(=O)N[C@@H](Cc1ccc(O)cc1)C(=O)N[C@@H](CCCNC(=N)N)C(=O)N[C@@H](CO)C(=O)N[C@@H](C)C(=O)NCCCC[C@H](NC(=O)[C@@H]1CSSC[C@H](NC(=O)[C@H](Cc2ccc3ccccc3c2)NC(=O)[C@H](CCCNC(=N)N)NC(=O)[C@@H](N)CCCNC(=N)N)C(=O)N[C@@H](Cc2ccc(O)cc2)C(=O)N[C@@H](CCCNC(=N)N)C(=O)N[C@@H](CCCCN)C(=O)N[C@H](CCCCN)C(=O)N2CCC[C@H]2C(=O)N[C@@H](Cc2ccc(O)cc2)C(=O)N[C@@H](CCCNC(=N)N)C(=O)N[C@@H](CCCNC(=N)N)C(=O)N1)C(=O)O |  |
| 171 | CC(C)[C@H](NC(=O)[C@@H]1CCCN1C(=O)[C@@H](N)CCCCN)C(=O)N[C@@H](CO)C(=O)N[C@@H](C)C(=O)N[C@@H](CO)C(=O)N[C@@H](Cc1ccc(O)cc1)C(=O)N[C@@H](CCCNC(=N)N)C(=O)N[C@@H](CO)C(=O)N[C@@H](C)C(=O)NCCCC[C@H](NC(=O)[C@@H]1CSSC[C@H](NC(=O)[C@H](Cc2ccc3ccccc3c2)NC(=O)[C@H](CCCNC(=N)N)NC(=O)[C@@H](N)CCCNC(=N)N)C(=O)N[C@@H](Cc2ccc(O)cc2)C(=O)N[C@@H](CCCNC(=N)N)C(=O)N[C@@H](CCCCN)C(=O)N[C@H](CCCCN)C(=O)N2CCC[C@H]2C(=O)N[C@@H](Cc2ccc(O)cc2)C(=O)N[C@@H](CCCNC(=N)N)C(=O)N[C@@H](CCCNC(=N)N)C(=O)N1)C(=O)O |  |
| 95 | CC(C)C[C@H](NC(=O)[C@H](CO)NC(=O)[C@@H](N)C(C)C)C(=O)N[C@@H](CO)C(=O)N[C@@H](Cc1ccc(O)cc1)C(=O)N[C@@H](CCCNC(=N)N)C(=O)N[C@@H](CO)C(=O)N[C@@H](C)C(=O)NCCCC[C@H](NC(=O)[C@@H]1CSSC[C@H](NC(=O)[C@H](Cc2ccc3ccccc3c2)NC(=O)[C@H](CCCNC(=N)N)NC(=O)[C@@H](N)CCCNC(=N)N)C(=O)N[C@@H](Cc2ccc(O)cc2)C(=O)N[C@@H](CCCNC(=N)N)C(=O)N[C@@H](CCCCN)C(=O)N[C@H](CCCCN)C(=O)N2CCC[C@H]2C(=O)N[C@@H](Cc2ccc(O)cc2)C(=O)N[C@@H](CCCNC(=N)N)C(=O)N[C@@H](CCCNC(=N)N)C(=O)N1)C(=O)O |  |
